# ChEMBL document CHEMBL1126804, “Mammalian topoisomerase II inhibitory activity of 1-cyclopropyl-6,8- difluoro-1,4-dihydro-7-(2,6-dimethyl-4-pyridinyl)-4-oxo-3-quinolinecarb oxylic acid and related derivatives” (J Med Chem, 1993)
# System: P388
# Assay: In vitro cytotoxicity against P388 murine leukemia cells in culture in a clonogenic assay after 1 hour exposure to drug
# Type: functional, cell-based
# Settings: Mus musculus, P388, 1 h
row,Structure (SMILES),IC50 [µM]
1,COc1cc([C@@H]2c3cc4c(cc3[C@@H](O[C@@H]3O[C@@H]5CO[C@@H](C)O[C@H]5[C@H](O)[C@H]3O)[C@H]3COC(=O)[C@H]23)OCO4)cc(OC)c1O [ETOPOSIDE],0.3
2,Cc1cc(-c2c(F)cc3c(=O)c(C(=O)O)cn(C4CC4)c3c2F)cc(C)n1 [WIN-57294],29

# Target: DNA topoisomerase II (Homo sapiens, UniProt P11388+Q02880)
# Assay: Tested for inhibition of topoisomerase II isolated from HeLa cells by DNA-cleavage assay
# Settings: not given
# How it was run: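 HeLa topo II purified from late-log suspension cultures. Reactions were assembled at 4 °C in 50 mM Tris-Cl pH 7.9, 44 mM NaCl, 10 mM MgCl2, 0.5 mM ATP, 3'-32P-end-labeled pBR322 and 10 units enzyme, then run 20 min at 37 °C. SDS/KCl precipitation captured covalent complex, counted by scintillation.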
row,Structure (SMILES),EC50 [µM]
1,NC1CCN(c2c(F)cc3c(=O)c(C(=O)O)cn(C4CC4)c3c2F)C1 (centres undefined),340
2,Cc1cc(-c2c(F)cc3c(=O)c(C(=O)O)c(-c4ccccc4)n(C4CC4)c3c2F)cc(C)n1,> 220
3,Cc1cc(-c2c(F)cc3c(=O)c(C(=O)O)cn(CCF)c3c2F)cc(C)n1,> 530
4,O=C(O)c1cn(C2CC2)c2c(F)c(-c3cccnc3)c(F)cc2c1=O,52
5,Cc1cc(-c2c(F)cc3c(=O)c(C(=O)O)cn(-c4ccc(F)cc4)c3c2F)cc(C)n1,> 430
6,Cc1cc(-c2c(F)c(N)c3c(=O)c(C(=O)O)cn(C4CC4)c3c2F)cc(C)n1,6.2
7,Cc1cc(-c2c(F)cc3c(=O)ccn(C4CC4)c3c2F)cc(C)n1,17
8,Cc1cc(-c2c(F)cc3c(=O)c(C(=O)[O-])cn(C(C)(C)C)c3c2F)cc(C)n1.[Na+],74
9,O=C(O)c1cn(C2CC2)c2c(F)c(-c3ccncc3)c(F)cc2c1=O,17
10,Cc1cc(-c2c(F)c(F)c3c(=O)c(C(=O)O)cn(C4CC4)c3c2F)cc(C)n1,13
11,CN1CCN(c2c(F)cc3c(=O)c(C(=O)O)cn(C4CC4)c3c2F)CC1,150
12,Cc1cc(-c2c(F)cc3c(=O)c(C(=O)O)csc3c2F)cc(C)n1.Cl,> 140
13,Cc1cc(-c2c(F)cc3c(O)c(C(=O)O)cnc3c2F)cc(C)n1,> 300
14,Cc1cc(-c2c(F)cc3c(=O)cc(C)n(C4CC4)c3c2F)cc(C)n1,16
15,CCn1cc(C(=O)O)c(=O)c2cc(F)c(-c3cc(C)nc(C)c3)c(F)c21,110
16,Cc1cc(-c2c(F)c(Sc3ccccc3)c3c(=O)c(C(=O)O)cn(C4CC4)c3c2F)cc(C)n1,> 420
17,O=C(O)c1cn(C2CC2)c2c(F)c(-c3ccc(O)cc3)c(F)cc2c1=O,1.2
18,Cc1cc(-c2c(F)cc3c(=O)c(C(=O)O)c(C)n(C4CC4)c3c2F)cc(C)n1,> 260
19,Cc1cc(-c2c(F)cc3c(=O)c(C(=O)O)cn(C4CC4)c3c2F)ccn1,16
20,Cc1ccc(-c2c(F)cc3c(=O)c(C(=O)O)cn(C4CC4)c3c2F)c(C)n1,53
21,Cc1cc(-c2c(F)cc3c(=O)cc(-c4ccccc4)n(C4CC4)c3c2F)cc(C)n1,> 240
22,Cc1cc(-c2c(F)cc3c(=O)c(C(=O)O)cn(C4CC4)c3c2F)cc(C)n1 [WIN-57294],7.6
